Reference: the EternaBench riboswitch data

What was measured:
MS2 coat protein [1] = experiment: apparent Kd, MS2 coat protein; higher = weaker binding; RNA-MaP array; theophylline 2 mM where present
Outline: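 Green signal from SNAP-549-labelled MS2 coat protein was normalised to red-channel RNA signal and to the median Fmax of control clusters. The protein was titrated from 0.7 or 1.5 nM, doubling to 3 µM, without and then with constant ligand, over designs transcribed by stalled E. coli RNA polymerase on Illumina sequencing-chip clusters, in 100 mM Tris-HCl pH 7.5, 80 mM KCl, 4 mM MgCl2, BSA, DTT, yeast tRNA and Tween-20. The apparent Kd is the median of filtered per-cluster binding-curve fits.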

MS2 coat protein [2] = experiment: apparent Kd, MS2 coat protein; higher = weaker binding; RNA-MaP array
Outline: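 Apparent Kd was taken as the median of binding curves fitted cluster by cluster. The designed RNAs were made by transcription of sequenced DNA templates on an Illumina sequencing chip and exposed to fluorescently labeled MS2 coat protein (1.5 nM to 3 μM) at room temperature, with or without input ligand, for 0.8–1.5 h at the lowest and 10–20 min at the highest concentrations. Any design measured on fewer than 10 clusters was left out.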

[3] = designed as: OFF switch for theophylline, no ligand
[4] = ligand present: theophylline, designed as: OFF switch for theophylline
[5] = designed as: ON switch for theophylline, no ligand
[6] = ligand present: theophylline, designed as: ON switch for theophylline
[7] = designed as: ON switch for flavin mononucleotide, no ligand
[8] = ligand present: flavin mononucleotide, designed as: ON switch for flavin mononucleotide

Row | Sequence | apparent Kd (MS2 coat protein [1]; [3]) | apparent Kd (MS2 coat protein [1]; [4]) | apparent Kd (MS2 coat protein [1]; [5]) | apparent Kd (MS2 coat protein [1]; [6]) | other results
1 | UCCUCCUCCGGAAGGAGGAGGAGUUGCGAUACCAGCCCGGAAACGGGCCCUUGGCAGCGCACAUGAGGAUCACCCAUGUCAUGUU | 18.4 nM | 24.1 nM |  |  | 
2 | ACGAACUGUAGUGAUACCAGACACACAUGAGGAUCACCCAUGUUGUUAGCAUGGUGAAUAGUCCCUUGGCAGCACAGUUAGUUCG | 98.6 nM | 217 nM |  |  | 
3 | GGCCUUGCGGGCGCCCGCAAGGCCGCGGAUACCAGCGAGGUCCAUCGCCCUUGGCAGCCGAACAUGAGGAUCACCCAUGUCGGUU |  |  | 11 nM | 13.4 nM | 
4 | GUGAGGUUUGAUGAUACCAGAUGUGGUGGGAACAUGAGGAUCACCCAUGUUGUGAAACAGGUCCCUUGGCAGCAUGAGAGAGCUU |  |  | 47.8 nM | 44.3 nM | 
5 | UCUUACUUGGUAGAUACCAGCGUGUUAUCUUUCUUUUGACAUGAGGAUCACCCAUGUAUAUGCCCUUGGCAGCUGCAUAGUGUGU |  |  | 34.9 nM | 35.1 nM | 
6 | ACCAGCACACAUGAUACCAGCGACAUGAGGAUCACCCAUGUACGGCGUGUAUCGAAAGGUUGCCCUUGGCAGCAUGAUAGUGCUA | 12.8 nM | 129 nM |  |  | 
7 | AUAUGAUCAUGUGAUACCAGAAAUGGUAGUCUUCACUGGAUUACAUGAGGAUCACCCAUGUUCCCUUGGCAGCAUAUGAUCAUAU | 43.6 nM | 259 nM |  |  | 
8 | GGGUAUGAUCCGGAUACCAGCGAACAUGAGGAUCACCCAUGUGACCUAAGAUAGGCUCUACGCCCUUGGCAGCCGCGAUCGCGUU |  |  | 24.8 nM | 16.1 nM | 
9 | CGCACAGAGAAUGAUACCAGCGAGGAAGCGACAUGAGGAUCACCCAUGUGCGAAUGAUCCCGCCCUUGGCAGCGUAAGUGAUCCC |  |  | 111 nM | 71.3 nM | 
10 | AAUUGCGUUGGUGAGGCGGUUAAUGGCGAUACCAGCGUGGAAACACGCCCUUGGCAGCGCCAAAACAUGAGGAUCACCCAUGUUA | 73.5 nM | 200 nM |  |  | 
11 | UCGUGUGUUUCGGAUACCAGUGUGGUCGAUACAUGAGGAUCACCCAUGUGAGAGGAGGUACACCCUUGGCAGCUGGCUGUUGCGG |  |  | 72 nM | 86.4 nM | 
12 | UCUUGGUCCGCAAGGACCGUGAGUUGCGAUACCAGCACGGUAACGUGCCCUUGGCAGCGCACAUGAGGAUCACCCAUGUGGUGUU | 281 nM | 318 nM |  |  | 
13 | ACUAGUUGUGCAGAUACCAGACAUGAGGAUCACCCAUGUUUGGGUUGUUCGCAACUUCCUGUCCCUUGGCAGCUGUACAUCUAGA | 24.9 nM | 138 nM |  |  | 
14 | GCACCAGGUACGGAUACCAGAGCAAGCCAAAUGAGUGAACAUGAGGAUCACCCAUGUUUGCUCCCUUGGCAGCCGUACCUGGUGC | 9.34 nM | 45.2 nM |  |  | 
15 | AUUUAUUGUCGUGAUACCAGACAUACAUGAGGAUCACCCAUGUUAAGUAACAUUUUUUAGGUCCCUUGGCAGCACUUUUUAAUUA |  |  | 26.1 nM | 15.8 nM | 
16 | AUGUCGUUGAAUAUAGCGGCUUGGUGUGAUACCAGAAUGAUCAAAUUCCCUUGGCAGCAUUACAUGAGGAUCACCCAUGUUUAGG |  |  | 23.7 nM | 22.9 nM | 
17 | AAACGUUGCUCAGAUACCAGACAUGAGGAUCACCCAUGUACCGAGGUACCCGAAAGGAAUGUCCCUUGGCAGCUGAGCAACGAAA | 11 nM | 123 nM |  |  | 
18 | UGACAUUGCUCAGAUACCAGACAUGAGGAUCACCCAUGUGCCAAACGUACAAUAAUAAAUGUCCCUUGGCAGCUGAGCAAUGUCU | 11.3 nM | 101 nM |  |  | 
19 | AUGUCAUUGGUGUAGCUGUGAAAUGGCGAUACCAGCGUGGAAACACGCCCUUGGCAGCGCCAAAACAUGAGGAUCACCCAUGUUA | 87.6 nM | 272 nM |  |  | 
20 | GCUUGGGUGGCCCAGCCCUGGCAGGGCGAUACCAGCACGGUAACGUGCCCUUGGCAGCGCACAUGAGGAUCACCCAUGUGGUGCG | 127 nM | 266 nM |  |  | 
21 | UGUAUGUGAAGUGAUACCAGUCCAUAAACUGGAACAUGAGGAUCACCCAUGUAAUGGGUGGACCCUUGGCAGCACUUCUCAUACU |  |  | 122 nM | 136 nM | 
22 | CCACACAUGAGGAUCACCCAUGUAAUUGAUACCAGAUUUAAAUGAGUCCCUUGGCAGCAGUGAGCUAGAGUUGUCGUAUAUAUGG |  |  | 17 nM | 18.9 nM | 
23 | CCAGCCCUUCUAGAUACCAGCUUUCAAUAUAAGACAACUCACAUGAGGAUCACCCAUGUUAGCCCUUGGCAGCUAAGAUCCACAA |  |  |  |  | apparent Kd (MS2 coat protein [2]; [3]): 52.1 nM; apparent Kd (MS2 coat protein [2]; [4]): 57.3 nM
24 | CUGGAUCCGGGAGGAUAUAGACGUUCAGCCUCGUUGCUAACAAGACAUGAGGAUCACCCAUGUAUCUAGAAGGCCCGCCUGGGA |  |  |  |  | apparent Kd (MS2 coat protein [2]; [7]): 19.8 nM; apparent Kd (MS2 coat protein [2]; [8]): 13.8 nM
25 | GAACAUGAGGAUCACCCAUGUAGACGCAGGCUAAUAGAAUCGAGAAGGGCUAUAUGGGAACGCCAGCAGGAUAUCGGAGGUCAA |  |  |  |  | apparent Kd (MS2 coat protein [2]; [7]): 84 nM; apparent Kd (MS2 coat protein [2]; [8]): 49.1 nM
26 | GGCGUCCAAUUGCAGGAUAUCGGCCGAACAACAUGAGGAUCACCCAUGUCUUGCCACAAUCAUGCCGAGAAGGGCAGAAGAACGUG |  |  |  |  | apparent Kd (MS2 coat protein [2]; [7]): 21 nM; apparent Kd (MS2 coat protein [2]; [8]): 10.1 nM
